Results taken from ChEMBL document CHEMBL2034828, “Synthesis of β(1,3) oligoglucans exhibiting a Dectin-1 binding affinity and their biological evaluation” (Bioorg Med Chem, 2012).
Activity calls are given as the source filed them. The rule behind the calls is not given here.

Experiments:
[1] = biological target: T1, C-type lectin domain family 7 member A (Homo sapiens) (UniProt Q9BXN2); assay: Agonist activity at Dectin-1 expressed in human 293T cells assessed as LPS-mediated NF-kappaB activation after 6 hrs by dual luciferase reporter gene assay; assay type: functional, cell-based
T1 sequence (whole entry): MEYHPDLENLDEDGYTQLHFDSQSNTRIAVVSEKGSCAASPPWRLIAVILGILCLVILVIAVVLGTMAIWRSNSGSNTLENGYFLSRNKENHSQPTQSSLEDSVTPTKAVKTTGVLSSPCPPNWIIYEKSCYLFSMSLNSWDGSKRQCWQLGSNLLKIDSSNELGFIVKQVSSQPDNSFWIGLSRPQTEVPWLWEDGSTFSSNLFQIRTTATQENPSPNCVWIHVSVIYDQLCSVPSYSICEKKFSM
In short: (§1)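 293T cells were plated at 1 × 10⁴ cells/well in DMEM with 10% FBS for 20 h at 37 °C, 5% CO₂. They were then lipofected for 18 h. Dectin-1 wells received Dectin-1A, CARD9 and Bcl10 plasmids; TLR4 wells received TLR4 and MD-2 plasmids. Both received NF-κB-RE firefly and TK-Renilla reporters. Cells were stimulated 6 h with oligosaccharides, SPG, or oligosaccharides plus LPS. Read-out was the firefly/Renilla dual-luciferase ratio.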

[2] = biological target: T2, C-type lectin domain family 7 member A (Mus musculus) (UniProt Q6QLQ4); assay: Inhibition of mouse N-terminal hexahistidine-tagged C-type lectin domain of Dectin-1 expressed in Escherichia coli BL21 (DE3) binding to solid-supported schizophyllan pretreated for 30 mins prior SPG addition measured after 1 hr by competitive ELISA relative to SPG
T2 sequence (whole entry): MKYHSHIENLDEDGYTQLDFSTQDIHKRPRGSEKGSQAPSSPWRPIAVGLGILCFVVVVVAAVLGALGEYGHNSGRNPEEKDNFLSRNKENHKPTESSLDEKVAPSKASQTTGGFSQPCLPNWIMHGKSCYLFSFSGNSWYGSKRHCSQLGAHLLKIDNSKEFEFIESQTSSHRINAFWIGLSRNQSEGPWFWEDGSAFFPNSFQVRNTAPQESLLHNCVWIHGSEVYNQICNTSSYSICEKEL

[3] = biological target: Toll-like receptor 4 (Homo sapiens) (UniProt O00206); assay: Agonist activity at TLR4 expressed in human 293T cells assessed as LPS-mediated NF-kappaB activation after 6 hrs by dual luciferase reporter gene assay; assay type: functional, cell-based; in short: as §1
Toll-like receptor 4 (Homo sapiens), sequence (O00206 whole entry, the tested form may be a part): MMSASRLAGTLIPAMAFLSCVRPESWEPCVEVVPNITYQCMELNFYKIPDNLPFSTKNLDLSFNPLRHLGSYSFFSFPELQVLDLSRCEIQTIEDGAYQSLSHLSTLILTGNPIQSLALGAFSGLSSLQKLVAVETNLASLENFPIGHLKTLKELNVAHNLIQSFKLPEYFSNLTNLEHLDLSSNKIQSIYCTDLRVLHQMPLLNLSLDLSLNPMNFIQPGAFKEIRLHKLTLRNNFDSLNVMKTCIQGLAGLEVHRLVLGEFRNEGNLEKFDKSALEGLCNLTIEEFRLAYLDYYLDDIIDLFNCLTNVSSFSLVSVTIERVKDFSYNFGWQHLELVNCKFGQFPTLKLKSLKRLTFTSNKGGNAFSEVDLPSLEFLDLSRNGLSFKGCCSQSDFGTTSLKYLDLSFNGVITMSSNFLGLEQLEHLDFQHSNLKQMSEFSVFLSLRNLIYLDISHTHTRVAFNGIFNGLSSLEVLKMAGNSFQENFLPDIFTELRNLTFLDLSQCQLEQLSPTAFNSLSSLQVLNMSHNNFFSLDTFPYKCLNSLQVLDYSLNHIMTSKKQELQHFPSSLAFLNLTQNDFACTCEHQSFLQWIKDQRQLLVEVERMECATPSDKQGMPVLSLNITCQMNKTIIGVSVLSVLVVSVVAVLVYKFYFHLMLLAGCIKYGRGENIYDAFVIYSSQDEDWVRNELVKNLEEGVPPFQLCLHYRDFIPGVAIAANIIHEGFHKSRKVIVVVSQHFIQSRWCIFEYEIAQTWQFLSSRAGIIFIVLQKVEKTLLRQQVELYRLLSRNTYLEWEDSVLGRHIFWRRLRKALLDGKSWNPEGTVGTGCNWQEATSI

[4] = biological target: T2, C-type lectin domain family 7 member A (Mus musculus); assay: Binding affinity to mouse N-terminal hexahistidine-tagged C-type lectin domain of Dectin-1 expressed in Escherichia coli BL21 (DE3) by measuring saturation transfer difference amplification factor
In short: (§2)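 Protein was mouse Dectin-1 CTLD (Gly113–Leu244) with an N-terminal His6 tag and thrombin site, expressed in E. coli BL21(DE3)codonplus in LB. Expression was induced 6 h at 37 °C. Inclusion bodies were solubilized in 8 M urea, 50 mM Tris-HCl pH 8.0, 50 mM NaCl. Protein was refolded 16 h at 4 °C by dilution into 200 mM Tris-HCl pH 8.0, 0.4 M L-arginine, 5.0 mM GSH, 0.5 mM GSSG, then purified. Ligand was titrated at 0–25 molar equivalents with ¹H NMR monitoring.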

[5] = biological target: T2, C-type lectin domain family 7 member A (Mus musculus); assay: Binding affinity to mouse N-terminal hexahistidine-tagged C-type lectin domain of Dectin-1 expressed in Escherichia coli BL21 (DE3) by STD-NMR analysis; in short: as §2

Activity [1] | Activity [2] | Activity [3] | fold change (FC) [2] | Activity [4] | Activity [5] | Structure (SMILES)
inactive | inactive | – | – | – | – | NCCCCCCO[C@@H]1O[C@H](CO)[C@@H](O)[C@H](O[C@@H]2O[C@H](CO)[C@@H](O)[C@H](O[C@@H]3O[C@H](CO)[C@@H](O)[C@H](O[C@@H]4O[C@H](CO)[C@@H](O)[C@H](O[C@@H]5O[C@H](CO)[C@@H](O)[C@H](O[C@@H]6O[C@H](CO[C@@H]7O[C@H](CO)[C@@H](O)[C@H](O)[C@H]7O)[C@@H](O)[C@H](O[C@@H]7O[C@H](CO)[C@@H](O)[C@H](O[C@@H]8O[C@H](CO)[C@@H](O)[C@H](O)[C@H]8O)[C@H]7O)[C@H]6O)[C@H]5O)[C@H]4O)[C@H]3O)[C@H]2O)[C@H]1O
inactive | inactive | inactive | – | – | – | NCCCCCCO[C@@H]1O[C@H](CO)[C@@H](O)[C@H](O[C@@H]2O[C@H](CO)[C@@H](O)[C@H](O[C@@H]3O[C@H](CO)[C@@H](O)[C@H](O[C@@H]4O[C@H](CO)[C@@H](O)[C@H](O[C@@H]5O[C@H](CO)[C@@H](O)[C@H](O[C@@H]6O[C@H](CO)[C@@H](O)[C@H](O[C@@H]7O[C@H](CO)[C@@H](O)[C@H](O[C@@H]8O[C@H](CO)[C@@H](O)[C@H](O)[C@H]8O)[C@H]7O)[C@H]6O)[C@H]5O)[C@H]4O)[C@H]3O)[C@H]2O)[C@H]1O
inactive | inactive | inactive | – | – | – | NCCCCCCO[C@@H]1O[C@H](CO)[C@@H](O)[C@H](O[C@@H]2O[C@H](CO)[C@@H](O)[C@H](O[C@@H]3O[C@H](CO)[C@@H](O)[C@H](O[C@@H]4O[C@H](CO)[C@@H](O)[C@H](O[C@@H]5O[C@H](CO)[C@@H](O)[C@H](O[C@@H]6O[C@H](CO)[C@@H](O)[C@H](O[C@@H]7O[C@H](CO)[C@@H](O)[C@H](O[C@@H]8O[C@H](CO)[C@@H](O)[C@H](O[C@@H]9O[C@H](CO)[C@@H](O)[C@H](O[C@@H]%10O[C@H](CO)[C@@H](O)[C@H](O[C@@H]%11O[C@H](CO)[C@@H](O)[C@H](O[C@@H]%12O[C@H](CO)[C@@H](O)[C@H](O)[C@H]%12O)[C@H]%11O)[C@H]%10O)[C@H]9O)[C@H]8O)[C@H]7O)[C@H]6O)[C@H]5O)[C@H]4O)[C@H]3O)[C@H]2O)[C@H]1O
inactive | inactive | – | – | – | – | NCCCCCCO[C@@H]1O[C@H](CO)[C@@H](O)[C@H](O[C@@H]2O[C@H](CO)[C@@H](O)[C@H](O[C@@H]3O[C@H](CO)[C@@H](O)[C@H](O[C@@H]4O[C@H](CO)[C@@H](O)[C@H](O[C@@H]5O[C@H](CO)[C@@H](O)[C@H](O[C@@H]6O[C@H](CO)[C@@H](O)[C@H](O[C@@H]7O[C@H](CO)[C@@H](O)[C@H](O[C@@H]8O[C@H](CO)[C@@H](O)[C@H](O[C@@H]9O[C@H](CO)[C@@H](O)[C@H](O[C@@H]%10O[C@H](CO[C@@H]%11O[C@H](CO)[C@@H](O)[C@H](O)[C@H]%11O)[C@@H](O)[C@H](O[C@@H]%11O[C@H](CO)[C@@H](O)[C@H](O[C@@H]%12O[C@H](CO)[C@@H](O)[C@H](O)[C@H]%12O)[C@H]%11O)[C@H]%10O)[C@H]9O)[C@H]8O)[C@H]7O)[C@H]6O)[C@H]5O)[C@H]4O)[C@H]3O)[C@H]2O)[C@H]1O
Active | – | – | 10 | – | – | NCCCCCCO[C@@H]1O[C@H](CO)[C@@H](O)[C@H](O[C@@H]2O[C@H](CO)[C@@H](O)[C@H](O[C@@H]3O[C@H](CO)[C@@H](O)[C@H](O[C@@H]4O[C@H](CO)[C@@H](O)[C@H](O[C@@H]5O[C@H](CO)[C@@H](O)[C@H](O[C@@H]6O[C@H](CO)[C@@H](O)[C@H](O[C@@H]7O[C@H](CO)[C@@H](O)[C@H](O[C@@H]8O[C@H](CO)[C@@H](O)[C@H](O[C@@H]9O[C@H](CO)[C@@H](O)[C@H](O[C@@H]%10O[C@H](CO)[C@@H](O)[C@H](O[C@@H]%11O[C@H](CO)[C@@H](O)[C@H](O[C@@H]%12O[C@H](CO)[C@@H](O)[C@H](O[C@@H]%13O[C@H](CO)[C@@H](O)[C@H](O[C@@H]%14O[C@H](CO[C@@H]%15O[C@H](CO)[C@@H](O)[C@H](O)[C@H]%15O)[C@@H](O)[C@H](O[C@@H]%15O[C@H](CO)[C@@H](O)[C@H](O[C@@H]%16O[C@H](CO)[C@@H](O)[C@H](O)[C@H]%16O)[C@H]%15O)[C@H]%14O)[C@H]%13O)[C@H]%12O)[C@H]%11O)[C@H]%10O)[C@H]9O)[C@H]8O)[C@H]7O)[C@H]6O)[C@H]5O)[C@H]4O)[C@H]3O)[C@H]2O)[C@H]1O
Active | – | inactive | 10 | Active | Active | NCCCCCCO[C@@H]1O[C@H](CO)[C@@H](O)[C@H](O[C@@H]2O[C@H](CO)[C@@H](O)[C@H](O[C@@H]3O[C@H](CO)[C@@H](O)[C@H](O[C@@H]4O[C@H](CO)[C@@H](O)[C@H](O[C@@H]5O[C@H](CO)[C@@H](O)[C@H](O[C@@H]6O[C@H](CO)[C@@H](O)[C@H](O[C@@H]7O[C@H](CO)[C@@H](O)[C@H](O[C@@H]8O[C@H](CO)[C@@H](O)[C@H](O[C@@H]9O[C@H](CO)[C@@H](O)[C@H](O[C@@H]%10O[C@H](CO)[C@@H](O)[C@H](O[C@@H]%11O[C@H](CO)[C@@H](O)[C@H](O[C@@H]%12O[C@H](CO)[C@@H](O)[C@H](O[C@@H]%13O[C@H](CO)[C@@H](O)[C@H](O[C@@H]%14O[C@H](CO)[C@@H](O)[C@H](O[C@@H]%15O[C@H](CO)[C@@H](O)[C@H](O[C@@H]%16O[C@H](CO)[C@@H](O)[C@H](O)[C@H]%16O)[C@H]%15O)[C@H]%14O)[C@H]%13O)[C@H]%12O)[C@H]%11O)[C@H]%10O)[C@H]9O)[C@H]8O)[C@H]7O)[C@H]6O)[C@H]5O)[C@H]4O)[C@H]3O)[C@H]2O)[C@H]1O
